# Data as given in PubChem BioAssay.
# Values without a mark were called inactive. Results filed as inconclusive are left out. Active and inactive are the calls of the source.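 The calls were made as follows, unless noted: active = cell viability at or below a set limit in both duplicate runs, the limit being the all-compound median minus 4 SD (cut at about 23% in these data, passing the limit was not always enough); inconclusive = no clear call, values can overlap the other calls; inactive = the rest.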
# Tests used:
# [1] = S. cerevisiae growth inhibition in permissive medium (OD615), pilot counter-assay for S. cerevisiae lifespan shortening project, permissive growth control (AID 705;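 active = growth inhibition above 25% in both replicates, a cutoff set 3 SD above the mean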); conditions: OD615, 24 h, at 10 µM, stronger effect = higher value
# Summary of the method: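 assay system = Saccharomyces cerevisiae strain carrying genetically modified DeaD replicative-lifespan system | medium = SC raffinose/galactose permissive medium | dosing = 10 µM single dose, 0.25% DMSO | schedule = 24 h compound exposure at 30 °C after 4 h pre-growth | measured by = OD at 615 nm | read-out basis = growth inhibition from lowered OD615 after 24 h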
# [2] = S. cerevisiae growth inhibition in restrictive medium, OD615, pilot screen, restrictive growth control, yeast lifespan reduction project (AID 706;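 active = growth inhibition above a set limit, 3 SD over mean compound inhibition, in both replicates, cut at about 43% in these data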;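 also: modified DeaD lifespan yeast strain shifted to restrictive glucose medium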); conditions: OD615, 48 h, at 10 µM, stronger effect = higher value
# Summary of the method: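 Buffer or medium: CSMM-D glucose medium. Material: genetically modified Saccharomyces cerevisiae, DeaD replicative lifespan assay strain. Times: 48 h compound exposure at 30 °C. Measured by: optical density at 615 nm.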
# [3] = doxorubicin toxicity protection in MRP-1 cells – H69AR cells, CellTiter-Glo, duplicate, MRP-1 activator project, pilot screen (AID 807;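 active = viability increase at or above a cutoff of the median across tested compounds plus 3 SD, cut at about 8.5% in these data, passing the limit was not always enough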;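 also: compound pretreatment 18-22 h then 72 h combined with doxorubicin; 0% = doxorubicin alone and 100% = vehicle without doxorubicin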); conditions: H69AR viability with doxorubicin, CellTiter-Glo luminescence; at 10 µM; stronger effect = higher value
# [4] = viability of HCT116 without oncogenic beta-catenin – human colon tumor cells, pilot screen (AID 823); conditions: HCT116 beta-catenin knockout viability, CellTiter-Glo, 60 h; at 10 µM; stronger effect = lower value;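 also: 0% = wells killed by 20 µM Hyamine and 100% = untreated DMSO cell wells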
# [5] = viability of PTEN-null HCT116 cells – cell-based, HCT116 clonal line, CellTiter-Glo, pilot screen (AID 824;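 active = viability at or below 27.92% in each of two runs, the all-compound median minus 4 SD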;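 also: 0% = 20 µM Hyamine control and 100% = vehicle cell control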); conditions: HCT116 PTEN-deleted viability, 60 h, at 10 µM, stronger effect = lower value
# [6] = RAM pathway blockade in budding yeast – dse1pr::URA3 reporter, 5-FOA selection, pilot screen (AID 869;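 active = inhibition over a set limit, the all-compound mean plus 3 SD, in both replicate runs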;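 also: 0% = DMSO wells with no growth and 100% = 10 µM 1-NA-PP1 with full growth; RAM network block rescues cells from 5-FOA so hits raise OD615 growth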); conditions: S. cerevisiae dse1pr::URA3 5-FOA growth, OD615, 2 d; at 10 µM; stronger effect = higher value; strain carries analog-sensitive mutant Cbk1 kinase
# [7] = RAM signaling pathway blockade in yeast – S. cerevisiae, Pdr1DBD-CYC8 efflux-inhibited sensitized strain, primary screen (AID 1298;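 active = RAM network inhibition above 8.4% in each of two replicates, 3 SD over the compound average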;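 also: 0% = DMSO untreated cells without growth and 100% = 10 µM 1-NA-PP1 full growth; higher means more yeast growth rescued from 5-FOA killing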); conditions: S. cerevisiae cbk1-as DSE1-URA3 strain, 5-FOA growth OD615, 2 d; at 50 µM; stronger effect = higher value
Structure (SMILES),growth inhibition [1] [%],growth inhibition [2],viability increase [3] [%],viability [4],viability [5],inhibition [6] [%],RAM network inhibition [7] [%]
CN(Cc1ccccc1)C(=O)c1ccc2c(c1)OCCO2,-14.5,-4.09%,-0.29,89.5%,94.6%,1.48,3.49
COC(=O)C(C)Sc1ccc2nnc(-c3cccc(F)c3)n2n1 (stereo unspecified),8.96,14.9%,-3.98,94.7%,87.4%,2.51,0.15
CCn1c(SCC(=O)N2CCN(c3ccccc3)CC2)nc2c(c1=O)SC(C)C2 (stereo unspecified),-13.4,-10.2%,-2.66,88.5%,78.4%,1.4,2.11
O=C(O)CSC1c2ccccc2C(=O)N1Cc1ccccc1 (stereo unspecified),-13.6,-2.05%,2.07,94.4%,93.7%,0.06,0.3
Cc1cc(C)n(/N=C/c2cccc(O)c2)c(=O)c1C(N)=O,-22.8,-22.5%,1.95,99.7%,100%,0.485,4.4
CCNc1nc(C)c2cc(Br)c(=O)n(CC)c2n1,-2.64,-8.07%,-6.29,66.4%,64.6%,0.44,7.93
CSCC[C@@H](C(=O)Nc1ccc2c(c1)OCCO2)N1Cc2ccccc2C1=O,3.3,1.73%,-2.91,99.3%,92.3%,0.83,4.13
CCCCS(=O)(=O)/C=C\C=C/S(=O)(=O)CCCC,14.9,60% (active),-7.95,1.4% (active),1.36% (active),-0.535,-3.06
COc1ccc(N(CC(=O)Nc2cc(OC)ccc2OC)S(=O)(=O)c2c(C)nn(C)c2C)cc1,-7.47,-15.8%,-4.82,95.6%,81%,1.36,0.21
COc1ccc(-c2nc(C(N)=O)c3[nH]c(=O)n(-c4cccc(C)c4)c3n2)c(OC)c1,-10.8,-14.3%,-5.41,81.6%,74.3%,3.42,5.6
Fc1cc(Br)ccc1Nc1nc2ccccc2n2nnnc12,-15.9,-15%,-4.01,91.5%,87.2%,1.94,5.36
O=C(NCCc1ccc(Cl)cc1)c1cnc2n(c1=O)CCS2,-1.75,-8.11%,3.85,95%,92.1%,0.37,9.74
COc1ccc(CN(C)C2CCCCC2)cc1,-16.4,-4.68%,0.58,95.9%,99%,1.12,4.95
COc1ccc(N2CCN(Cc3nc4c(c(=O)[nH]c(=O)n4C)n3Cc3cccc(Cl)c3)CC2)cc1,-9.21,-12.3%,-3.93,91.6%,77%,1.39,1.83
CCOC(=O)c1c(C)oc2cc(Br)c(OC(C)C(=O)OCC)cc12 (stereo unspecified),-10.4,-5.88%,-0.93,85.4%,92%,1.76,0.98
CC1c2[nH]c3ccccc3c2CCN1S(C)(=O)=O (stereo unspecified),2.66,14.2%,-0.49,98.4%,90.8%,0.31,0.57
N#Cc1ccc(Oc2cccnc2)cc1C#N,-13.5,-20.4%,-0.76,100%,97.5%,1.49,2.79

Structure (SMILES),growth inhibition [1] [%],growth inhibition [2],viability increase [3] [%],viability [4],viability [5],inhibition [6] [%],RAM network inhibition [7] [%]
O=C(c1cc2nc(-c3ccco3)cc(C(F)(F)F)n2n1)N1CCCCCC1,-9.02,-9.3%,-3.73,86.3%,83.7%,0.805,3.38
O=C1CC(c2ccco2)CC2=C1C1c3ccccc3C(=O)N1c1ccccc1N2 (stereo unspecified),-9.63,-5.43%,3.98,7.74% (active),7.59% (active),1.36,4.2
Cc1c(C(=O)NCc2ccccn2)sc2nc(-c3ccccc3)cn12,6.98,13.1%,0.68,112%,101%,0.91,0.57
CCOc1ccc(OCC)c(S(=O)(=O)NCCCN2CCOCC2)c1,-13.8,-12.2%,-0.25,99.8%,99%,0.535,0.2
Cc1ccc(F)cc1NC(=O)c1c(-c2ccccc2)noc1C,-10.2,-26.1%,-2.01,78.8%,72.9%,0.015,2.22
CC(C)N(Cc1nc(-c2ccccc2)no1)S(=O)(=O)c1ccccc1,-10.8,-9.29%,1.67,89.3%,79.5%,0.555,4.95
CCOC(=O)NC(Nc1nnc(SCC)s1)(C(F)(F)F)C(F)(F)F,-3.14,2.81%,-2.85,89.8%,91%,1.5,3.2
COc1ccc(OC)c2[nH]c(=O)c(CCNC(C)=O)cc12,-6.6,3.73%,-0.39,109%,104%,2.21,1.88
O=c1cnn(-c2ccccc2)c(-c2ccccc2)c1,-15.7,-5.25%,-6.23,31.1%,24% (active),2.04,1.25
O=P(O)(CCc1ccncc1)CN1CCCCC1,-9.59,-7.67%,2.46,97.3%,101%,1.82,-0.01
CC(=O)Nc1nc(CC(=O)c2ccccc2)cs1,-2.4,-4.14%,-0.56,102%,98.9%,1.15,0.47
COc1ccc(C2C(C(=O)NCc3ccccn3)c3ccccc3C(=O)N2C)cc1OC (stereo unspecified),-4.72,-0.835%,-0.8,101%,101%,1.01,0.74
CCc1ccccc1NC(=O)c1onc(C)c1Cl,-5.87,1.99%,-0.41,108%,97.7%,2.18,-1.13
COc1ccc(NC(=O)C2CCN(S(=O)(=O)c3cccc4cccnc34)CC2)cc1,-4.51,3.15%,1.75,102%,101%,2.21,0.67
Cc1ccc2cc(-c3noc(C4CCCCC4)n3)c(=O)[nH]c2c1,-10.9,-13%,-2.36,112%,104%,3.56,4.76
Cc1n[nH]c(C)c1S(=O)(=O)N(CC(=O)NC1CCCC1)c1ccc(C(C)C)cc1,-7.41,9.02%,-3.3,80.3%,76.9%,0.63,3.37
